Compound activity from PubChem.
Rows were chosen to be rich in hits. Some 4.1% of all compounds tested hit in one or more screens of this group.
KCNQ1 pot = potentiators or activators of KCNQ1 channel, primary screen, cell-based, thallium flux, high-throughput; Potassium voltage-gated channel subfamily KQT member 1 (Homo sapiens), P51787; CHO-K1 KCNQ1, thallium flux FluxOR fluorescence; hits give high values; B-score at 10 µM; 310,000 tested, 0.35% active; AID 2648, 2010;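 active means fluorescence ratio B-score, a plate-corrected score, at least three library SD, with initial intensity B-score within 5 SD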
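Assay system: stable KCNQ1 CHO-K1 line; medium: assay buffer, equal DMSO in all wells; timing: 90 min dye loading and 20 min compound exposure, both at room temperature; technique: kinetic FluxOR thallium fluorescence, 10-s 1-Hz baseline, 110-s post-stimulus read; read-out basis: B score of baseline-normalized fluorescence ratio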
KCNK9 block = KCNK9 potassium channel inhibitors, primary screen, HEK293 cells, thallium flux. Potassium channel subfamily K member 9 (Homo sapiens), Q9NPC2. FluxOR thallium flux fluorescence; hits give low values. B-score at 10 µM. 310,000 tested, 1.2% active. AID 488922, 2010;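 active means ratio B-score over 3 SD below the library mean, with starting fluorescence within 5 SD of its mean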;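 further: negative B-score means less thallium flux so channel inhibition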
hERG protect = hERG rescue from dofetilide block, primary screen, cell-based, CHO-hERG, FluxOR thallium flux, dofetilide IC70. Voltage-gated inwardly rectifying potassium channel KCNH2 (Homo sapiens), Q12809. dofetilide IC70 present. activation (rescue from dofetilide block), less the hit threshold, % at 10 µM. 310,000 tested, 0.51% active;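 active means activation above the mean of controls blocked by dofetilide plus 5 SD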;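 further: thallium influx through hERG after potassium depolarization seen as dye fluorescence rise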
KCNQ1 inh = inhibitors of human KCNQ1 channel, primary screen, cell-based, thallium flux, high-throughput; Potassium voltage-gated channel subfamily KQT member 1 (Homo sapiens), P51787; CHO-K1 KCNQ1, FluxOR thallium flux fluorescence; hits give high values; B-score at 10 µM; 310,000 tested, 1.3% active; AID 2642, 2010;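 active means compounds whose thallium flux B-score, printed positive for inhibition, exceeds three library SD while starting fluorescence stays within three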;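 further: channel opened by potassium depolarization with thallium stimulus after 20 min compound exposure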
KCNK3 block = human KCNK3 channel inhibitors, primary screen, CHO cells, FluxOR thallium flux, B-score | Potassium channel subfamily K member 3 (Homo sapiens), O14649 | FluxOR fluorescence; hits give low values | B-score at 10 µM | 340,000 tested, 0.84% active;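 active means B-score under library mean minus 4 SD, starting fluorescence ratio at most library mean plus 5 SD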;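 further: more negative B-score means stronger inhibition of thallium flux through KCNK3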
KCC2 mod = KCC2 cotransporter modulators, thallium flux, primary screen, cell-based, HEK293 KCC2, FluoZin-2 fluorescence, MLSMR. Solute carrier family 12 member 5 (Homo sapiens), Q9H2X9. KCC2 cells, thallium flux FluoZin-2 fluorescence. B-score of Tl+ flux slope (higher = more flux/activation; lower = inhibition) at 10 µM. 190,000 tested, 2.2% active. AID 1456, 2008;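 active means thallium flux slope and its plate-corrected score both differing from the plate sample mean at a set confidence after two filtering rounds, in either direction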;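 further: slope of fluorescence scaled to starting intensity during 10 to 20 s after thallium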
KCNK3 confirm = retest of human KCNK3 channel inhibitors, confirmation, CHO cells, FluxOR thallium flux, triplicate; AID 651638, 2012; shares compounds with KCNK3 block; 2,400 tested, 99% active; FluxOR fluorescence; 0% buffer, 100% carvedilol maximal block; ratio percent of control, % at 10 µM;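 active means ratio percent of control, averaged over triplicates, above buffer control mean plus 5 SD, cut at about 64% in these data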;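 further: ratio is the fluorescence rise from min to max over baseline after thallium stimulus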
KCNK3 uninduced = thallium flux inhibition in non-induced cells, primary screen, counter-screen for KCNK3 inhibitor project, cell-based, non-induced KCNK3 line, FluxOR thallium, triplicate | shares compounds with KCNK3 block | non-induced KCNK3 parental cells; hits give low values | thallium flux ratio (lower = more inhibition) at 10 µM | 2,400 tested, 40% active | AID 651747, 2012;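 active means thallium flux ratio, averaged over three wells, more than 5 SD below the buffer control mean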;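 further: host cells are CHO cells without KCNK3 induction; ratio is peak minus trough fluorescence over baseline then normalized to buffer controls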
An asterisk follows results filed as active.

How did S=C(c1cn(Cc2ccccc2)c2ccccc12)N1CCOCC1 do in these assays?
KCNQ1 pot: inactive; KCNK9 block: inactive; hERG protect: -2.4; KCNQ1 inh: inactive; KCNK3 block: inactive; KCC2 mod: -0.625

Results for O=C(Nc1cccc(-c2nnc(-c3ccccc3)o2)c1)C1CC1 ?
KCNQ1 pot: inactive; KCNK9 block: inactive; hERG protect: -16.2; KCNQ1 inh: inactive; KCNK3 block: -9.84*; KCC2 mod: -1.29; KCNK3 confirm: 112.3*; KCNK3 uninduced: inactive

What do the screens show for `N#Cc1c(N2CCCCC2)nc(N)c2c(N)nc3c(c12)CC(c1ccccc1)O3` (centres undefined)?
KCNQ1 pot: inactive; KCNK9 block: inactive; hERG protect: -8.3; KCNQ1 inh: inactive; KCNK3 block: -9.54*; KCNK3 confirm: 119.0*; KCNK3 uninduced: 0.15*

How did COc1ccc(N(C)S(=O)(=O)c2cccc(C(=O)N3CCN(S(=O)(=O)c4ccc(C)cc4)CC3)c2)cc1 do in these assays?
KCNQ1 pot: inactive; KCNK9 block: -12.3*; hERG protect: -13.0; KCNQ1 inh: inactive; KCNK3 block: inactive; KCNK3 confirm: 92.3*; KCNK3 uninduced: inactive

Results for Cc1ccc(C2=NS(=O)(=O)N(C)C(C(=O)Nc3ccc4c(c3)OCO4)=C2)cc1 ?
KCNQ1 pot: inactive; KCNK9 block: -6.69*; hERG protect: -10.2; KCNQ1 inh: inactive; KCNK3 block: -9.96*; KCNK3 confirm: 122.3*; KCNK3 uninduced: 0.143*

How did O=C(Nc1cccc(-c2cn3cccnc3n2)c1)c1cccs1 do in these assays?
KCNQ1 pot: inactive; KCNK9 block: inactive; hERG protect: -8.4; KCNQ1 inh: inactive; KCNK3 block: inactive; KCC2 mod: -0.459

How did CCOC(=O)C(=N/O)/C(C)=N/NC(=O)C(=O)Nc1ccc(Cl)cc1 do in these assays?
KCNQ1 pot: inactive; KCNK9 block: inactive; hERG protect: -31.4; KCNQ1 inh: 9*; KCNK3 block: -10.8*; KCC2 mod: 0.0634; KCNK3 confirm: 120.3*; KCNK3 uninduced: inactive

Results for COc1cccc(N(CC(=O)NC2CCCCC2)C(=O)Cn2nnc(-c3ccc(C)o3)n2)c1 ?
KCNQ1 pot: inactive; KCNK9 block: inactive; hERG protect: -8.4; KCNQ1 inh: inactive; KCNK3 block: inactive

Results for CCCCN(C(=O)C1CC(=O)N(Cc2ccc(C)cc2)C1)c1c(N)n(CC(C)C)c(=O)[nH]c1=O (centres undefined) ?
KCNQ1 pot: inactive; KCNK9 block: inactive; hERG protect: -10.4; KCNQ1 inh: inactive; KCNK3 block: inactive

Results for CCOc1ccc(OCCN2CCCCC2)cc1 ?
KCNQ1 pot: inactive; KCNK9 block: inactive; hERG protect: -3.9; KCNQ1 inh: inactive; KCNK3 block: inactive; KCC2 mod: 0.462

What do the screens show for `Cn1cccc1C1C=C(c2ccc(C(C)(C)C)cc2)Nc2ncnn21` (centres undefined)?
KCNQ1 pot: inactive; KCNK9 block: inactive; hERG protect: -17.9; KCNQ1 inh: inactive; KCNK3 block: -9.14*; KCNK3 confirm: 110.7*; KCNK3 uninduced: inactive
